Source: article PMC5598257 (Toxicology Reports, 2015)

Legend:
Stability = assay type: physicochemical; conditions: for Rate constants, K (×10^4): hydrolysis in phosphate buffer (D2O), pseudo-first-order
Procedure, shortened: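 DMPC was sonicated in D2O phosphate buffer (pH 5.0–8.0) at 30% power for 5 min, 10 s on/off. To 800 μl of buffer with or without vesicles (compound:DMPC 1:5), 15 μl of a 0.337 M CDCl3 stock of test compound was added. 1H NMR ran at 25 °C, 128 scans, 2 s relaxation delay, integrating the C6H signal. Single-point runs. Pseudo-first-order rate constants; inhibition ratio is K without/with DMPC.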

[1] = tested on: MDA-MB-435s (human melanoma); test: In vitro cytotoxicity assay; assay type: cell-based; conditions: MDA-MB-435s cells, 72 h, MTT
Procedure, shortened: (§1)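 Cells were grown in DMEM with 10% FBS and seeded at 1–2 × 10^4 per well, depending on the line. Test compound (free, or co-evaporated with DMPC 1:5 from chloroform) was added at once at 250, 50, 10, 2, 0.4 and 0.08 μM. Incubation ran 72 h at 37 °C, 5% CO2. Survival was read by MTT at OD 540 nm. Buffer-treated controls were on a separate plate. Triplicate runs; IC50 by curve fitting.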

[2] = tested on: MCF-7 (human breast adenocarcinoma, estrogen-positive); test: In vitro cytotoxicity assay; assay type: cell-based; conditions: MCF-7 cells, 72 h, MTT
Procedure, shortened: as §1

H9C2 (rat myocardium) = test: In vitro cytotoxicity assay; assay type: cell-based; conditions: H9C2 normal cells, 72 h, MTT
Procedure, shortened: as §1

[3] = aqueous solutions, base catalyzed hydrolysis to 5-fluorouracil; cited from earlier work
C6 (rat glial tumor) = test: In vitro cytotoxicity assay; assay type: cell-based; conditions: C6 cells, 72 h, MTT
Procedure, shortened: as §1

[4] = tested on: SH-SY-5Y (human neuroblastoma); test: In vitro cytotoxicity assay; assay type: cell-based; conditions: SH-SY-5Y cells, 72 h, MTT
Procedure, shortened: as §1

Rate constants, K (×10^4) (Stability; pH 5.0, 25 °C)	Rate constants, K (×10^4) (Stability; pH 6.0, 25 °C)	Rate constants, K (×10^4) (Stability; pH 7.0, 25 °C)	Rate constants, K (×10^4) (Stability; pH 8.0, 25 °C)	Inhibition ratio, K1/K3 (Stability; pH 8.0, K of 1 alone over K of 1 with DMPC (3))	Time practically kept unharmed (Stability; phosphate buffer pH 5, without DMPC)	Time degradation completely prevented (Stability; with 2 (DMPC, 1:5), phosphate buffer, at decreasing pH)	Compound	IC50, concentration providing 50% cell killing effect [1]	IC50, concentration providing 50% cell killing effect [2]	IC50, concentration providing 50% cell killing effect (H9C2 (rat myocardium))	pH of highest stability [3]	IC50, concentration providing 50% cell killing effect (C6 (rat glial tumor))	IC50, concentration providing 50% cell killing effect [4]
0 ×10^4	0.17 ×10^4	0.54 ×10^4	0.70 ×10^4	over 7	more than 14 h	≥ 2 days	CCCCCCNC(=O)n1cc(F)c(=O)[nH]c1=O [compound 1, 1-hexylcarbamoyl-5-fluorouracil]	no activity in vitro	no activity in vitro	not cardiotoxic	~4	–	–
–	–	–	–	–	–	–	CCCCCCCCCCCCCC(=O)OC[C@H](COP(=O)([O-])OCC[N+](C)(C)C)OC(=O)CCCCCCCCCCCCC [compound 2, 1,2-dimyristoyl-sn-glycero-3-phosphocholine]	–	–	–	–	no cytotoxic effect	no cytotoxic effect
